Eight compounds from ChEMBL document CHEMBL1955847, “2-Morpholinoisoflav-3-enes as flexible intermediates in the synthesis of phenoxodiol, isophenoxodiol, equol and analogues: vasorelaxant properties, estrogen receptor binding and Rho/RhoA kinase pathway inhibition” (Bioorg Med Chem, 2012) can be followed below.

One may read the IC50 as the concentration at which inhibition is half-maximal. Lower therefore signals greater potency. One may read the pIC50 as −log10 of the IC50, conventionally taken in molar units. Read a low pIC50 as a large IC50.

For assay [1], the system named is Aorta. Briefly: Vasorelaxant activity in Sprague-Dawley rat thoracic aorta assessed as inhibition of phenylephirne-induced contraction. It is filed as functional, tissue-based. Put shortly:
(§1)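 Aortic rings 2–3 mm long from male Sprague-Dawley rats were bathed in Krebs-bicarbonate at 37 °C, pH 7.4, aerated with 95% O2/5% CO2, and equilibrated 1 h at 1 g resting tension. Rings were maximally contracted with KPSS (122.7 mM KCl) and re-equilibrated, then given submaximal phenylephrine. Endothelium was checked with acetylcholine, and cumulative concentration-response curves were run. DMSO was at most 0.1%. n = 3–5.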

In assay [2] the target is T1, Estrogen receptor (Rattus norvegicus, UniProt P06211).
T1 sequence (P06211 whole entry): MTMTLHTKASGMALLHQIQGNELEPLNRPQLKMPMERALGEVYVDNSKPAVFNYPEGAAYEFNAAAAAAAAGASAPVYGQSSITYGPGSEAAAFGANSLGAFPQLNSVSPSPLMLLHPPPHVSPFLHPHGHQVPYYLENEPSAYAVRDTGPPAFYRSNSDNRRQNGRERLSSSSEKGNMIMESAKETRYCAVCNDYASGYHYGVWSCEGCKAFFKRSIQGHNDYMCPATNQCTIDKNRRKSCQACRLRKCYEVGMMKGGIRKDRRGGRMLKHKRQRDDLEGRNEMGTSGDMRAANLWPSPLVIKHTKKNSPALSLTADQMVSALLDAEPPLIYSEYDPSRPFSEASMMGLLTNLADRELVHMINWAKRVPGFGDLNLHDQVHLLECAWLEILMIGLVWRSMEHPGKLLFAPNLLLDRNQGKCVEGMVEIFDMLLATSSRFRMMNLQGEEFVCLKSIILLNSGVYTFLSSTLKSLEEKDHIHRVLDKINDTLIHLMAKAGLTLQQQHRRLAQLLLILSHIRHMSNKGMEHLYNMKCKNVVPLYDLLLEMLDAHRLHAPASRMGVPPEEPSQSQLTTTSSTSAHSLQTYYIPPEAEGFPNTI
Briefly: Displacement of [3H]estradiol from rat uterine cytosolic estrogen receptor. Put shortly: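 Rat uterine cytosol incubated with 0.2 nM [3H]-estradiol in 10 mM Tris (pH 7.4, 1.5 mM EDTA, 10% w/v glycerol, 1 mM PMSF), with and without ICI 182,780 to define binding. Compounds were made from 10 mM DMSO stocks and diluted into buffer, giving 0.1% v/v DMSO at the top concentration and in all lower dilutions.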

Assay [3] relates to Aorta. Briefly: Vasorelaxant activity in Sprague-Dawley rat thoracic aorta assessed as inhibition of U46619-induced GTP RhoA level at 100 uM pretreated for 30 mins measured after 45 mins by spectrometric analysis. The format is functional, tissue-based. A digest of the protocol: (§2)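 Male Sprague-Dawley thoracic aortic rings were denuded of endothelium and pretreated 30 min with compound, flavone or vehicle, then contracted with 30 nM U46619. Rings were snap-frozen in liquid N2 and homogenized in lysis buffer, then spun at 12,000g for 15 min at 4 °C. Supernatant was run in a RhoA G-LISA with HRP detection and absorbance read at 490 nm. Triplicate.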

Assay [4] relates to Aorta. Briefly: Vasorelaxant activity in Sprague-Dawley rat thoracic aorta assessed as inhibition of U46619-induced vascular tension at 100 uM pretreated for 30 mins. It is filed as functional, tissue-based. A digest of the protocol: (§3)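 Male Sprague-Dawley thoracic aortic rings were held in Krebs-bicarbonate at 37 °C, pH 7.4, gassed with 95% O2/5% CO2. Rings were pretreated 30 min with compound or vehicle, then contracted with 30 nM U46619, and vascular tension was recorded. Final DMSO was 0.1%. n = 2, run in duplicate.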

Assay [5] relates to Aorta. Put plainly: Vasorelaxant activity in Sprague-Dawley rat thoracic aorta assessed as inhibition of U46619-induced vascular tension at 300 uM pretreated for 30 mins. It is filed as functional, tissue-based. Put shortly: as §3
Assay [6] concerns Aorta. Put plainly: Vasorelaxant activity in Sprague-Dawley rat thoracic aorta assessed as inhibition of U46619-induced GTP RhoA level at 300 uM pretreated for 30 mins measured after 45 mins by spectrometric analysis. The format is functional, tissue-based. Put shortly:
as §2

Assay [7] concerns Aorta. Briefly: Vasorelaxant activity in Sprague-Dawley rat thoracic aorta assessed as inhibition of phenylephirne-induced contraction at highest concentration. It is filed as functional, tissue-based. Put shortly:
as §1

Assay [8] deals with Aorta. Put plainly: Vasorelaxant activity in Sprague-Dawley rat thoracic aorta assessed as inhibition of phenylephirne-induced contraction in presence of 0.1 uM estrogen receptor antagonist ICI 182780. It is filed as functional, tissue-based.

Activity calls are given as the source filed them. The rule behind the calls is not given here.

As to `Oc1ccc(C2=COc3cc(O)ccc3C2)cc1` [ISOPHENOXODIOL], in assay [1], the Activity entry is “Dose-dependent effect”. Also, the concentration for half-maximal inhibition (IC50) in assay [2] was 0.234 µM.

For `Oc1ccc2c(c1)OCC(c1ccccc1)C2` (stereo unspecified), the Activity result in assay [1] is “Dose-dependent effect”. Further, the outcome in assay [3] and in assay [4] was Active. In addition, the 50% inhibitory concentration (IC50) in assay [2] was 3.63 µM.

For the compound `Oc1ccc(C2COc3cc(O)ccc3C2)cc1` (racemic), in assay [1], the Activity entry is “Dose-dependent effect”. For the same compound, the result in assay [3] and in assay [4] was Active. Moreover, the 50% inhibitory concentration (IC50) in assay [2] is 1.66 µM.

`Oc1ccc(C2COc3ccccc3C2)cc1` (stereo unspecified): the Activity result in assay [1] is “Dose-dependent effect”. Also, the result in assay [3] and in assay [4] was Active. The IC50 in assay [2] is 7.59 µM.

As for `O=c1cc(-c2ccccc2)oc2ccccc12`, the result in assay [5] and in assay [6] was Active.

With `Oc1ccc(C2=Cc3ccc(O)cc3OC2)cc1` [IDRONOXIL], the Activity result in assay [1] is “Dose-dependent effect”. Moreover, the outcome in assay [3] and in assay [4] was Active. The same compound had an IC50 in assay [2] of 0.661 µM.

For `C[C@]12CC[C@@H]3c4ccc(O)cc4C[C@@H](CCCCCCCCC[S+]([O-])CCCC(F)(F)C(F)(F)F)[C@H]3[C@@H]1CC[C@@H]2O` (stereo partly specified) [FULVESTRANT], in assay [2], the concentration for half-maximal inhibition (IC50) is 0.00589 µM.

Take `c1ccc(C2COc3ccccc3C2)cc1` (stereo unspecified): the result in assay [3], in assay [4] and in assay [7] was Active. Besides, the negative-log IC50 (pIC50) in assay [2] was above 5. The outcome in assay [8] was inactive.
